Compound activity as filed in PubChem.
NPR1 activator: GC-A (human) enzyme activation | activation, % at 10 µM | AID 1671463 | HEK293 GC-A cells, cGMP TR-FRET, EC30 ANP; 0% at EC30 ANP, 100% saturating ANP | P16066 | 370,000 tested, 0.14% active; in the data active = activation above about 40%
Target sequence (P16066 whole entry, looked up): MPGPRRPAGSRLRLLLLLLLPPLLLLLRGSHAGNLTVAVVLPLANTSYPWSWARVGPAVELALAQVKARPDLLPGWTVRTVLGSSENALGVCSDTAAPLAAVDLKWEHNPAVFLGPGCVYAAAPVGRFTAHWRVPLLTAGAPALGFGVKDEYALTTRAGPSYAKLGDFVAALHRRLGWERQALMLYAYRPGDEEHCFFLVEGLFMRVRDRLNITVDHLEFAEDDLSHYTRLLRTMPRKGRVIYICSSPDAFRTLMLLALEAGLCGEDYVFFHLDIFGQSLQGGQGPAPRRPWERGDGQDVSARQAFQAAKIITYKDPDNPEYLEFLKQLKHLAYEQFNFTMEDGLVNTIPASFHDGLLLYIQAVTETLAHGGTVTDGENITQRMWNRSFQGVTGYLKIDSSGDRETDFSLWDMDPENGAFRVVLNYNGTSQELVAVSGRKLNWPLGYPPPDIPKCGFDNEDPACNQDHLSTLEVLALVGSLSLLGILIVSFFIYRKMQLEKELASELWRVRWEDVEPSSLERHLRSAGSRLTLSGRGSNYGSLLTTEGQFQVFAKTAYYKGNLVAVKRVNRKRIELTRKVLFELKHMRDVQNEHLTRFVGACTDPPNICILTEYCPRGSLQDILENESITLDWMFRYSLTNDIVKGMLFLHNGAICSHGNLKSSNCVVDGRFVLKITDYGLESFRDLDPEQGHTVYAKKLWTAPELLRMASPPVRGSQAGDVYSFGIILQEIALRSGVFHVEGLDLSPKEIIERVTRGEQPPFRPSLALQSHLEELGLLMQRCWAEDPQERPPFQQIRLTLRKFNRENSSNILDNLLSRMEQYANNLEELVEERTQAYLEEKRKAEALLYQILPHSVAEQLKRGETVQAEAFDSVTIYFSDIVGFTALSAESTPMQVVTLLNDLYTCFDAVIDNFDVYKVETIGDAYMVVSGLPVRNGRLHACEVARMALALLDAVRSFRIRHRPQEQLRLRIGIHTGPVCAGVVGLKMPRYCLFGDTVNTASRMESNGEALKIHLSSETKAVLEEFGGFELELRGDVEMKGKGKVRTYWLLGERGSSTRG
GC-B act: GC-B (human) receptor activation; P20594; HEK293-GC-B cells, CNP EC30, cGMP TR-FRET; 0% at EC30 CNP, 100% saturating CNP; activation, % at 10 µM; 370,000 tested, 0.11% active; AID 1920062;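 active = activation at 10 µM reaching about 35% in either raw or pattern-adjusted values, limit read from the data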
GRIN3A LBD mod: modulates the human NR3A ligand-binding domain | NR3A LBD differential scanning fluorimetry, Tm shift; 0% = protein alone, 100% = glycine-bound protein | Tm shift relative to glycine control, % at 25 µM | 340,000 tested, 2.5% active | AID 1259313;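 active = melting temperature shift of at least 10% of the positive control shift, at one fixed dose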
aDG glyco act: alpha-DG glycosylation activation | Pro5-aDG cells, alpha-DG glycosylation AlphaScreen (IIH6); 0% Pro5, 100% B10-LARGE cell signal | activation, % at 10 µM | 360,000 tested, 0.22% active | AID 624168;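 active = activation of at least 8% versus controls, or a plate z-score of at least 8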;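 also: Pro5 are CHO cells carrying HIG-tagged alpha-DG that lacks glycosylation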
JMJD2C inh: blocks human GASC-1 demethylase activity | GST-JMJD2C(1-420) H3K9me3 demethylation, DELFIA europium | inhibition, % at 2.35 µM | 330,000 tested, 0.069% active;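 active = more than half of a compound's replicate wells show inhibition beyond 50%, single wells judged on their own value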;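 also: signal counts dimethyl H3K9 product captured on neutravidin plate; 0% = median of DMSO wells and 100% = 0.3 times that DMSO median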
Hep lipid drop: hepatic lipid droplet formation modulation; AML12 mouse hepatocytes, oleate lipid droplets, BODIPY imaging; inhibition, % at 6.5 µM; 240,000 tested, 0.4% active;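 active = lipid droplet intensity inhibited by at least 50%, with more than 500 cells counted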
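Material: mouse AML12 hepatocyte cell line, fixed after treatment; Timing: compound with oleate, overnight; Technique: high-content imaging of BODIPY-stained droplets and DAPI nuclei; Probe or stimulus: oleate, 100 µM final; Dosing: compound at 6.5 µM only.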
An asterisk follows results filed as active; . = not tested or not shown. Most compounds without a hit are left out; they make up all but 3% or so of the library.

SMILES | NPR1 activator | GC-B act | GRIN3A LBD mod | aDG glyco act | JMJD2C inh | Hep lipid drop
O=C(Cc1cccs1)Nc1cccc(C(=O)Nc2ccc(C(=O)O)cc2)c1 | 0 | 2 | 23* | 0 | -9 | 0
Fc1ccccc1NC(=S)NN(Cc1ccccc1)c1ccccc1 | -2 | 2 | 0 | 0 | 16 | -1
O=S1(=O)CC(N2CCC(c3ccccc3)CC2)CN1Cc1ccccc1 (stereo not drawn) | -9 | -8 | . | 0 | . | .
COc1ccccc1CNC(=O)COC(=O)/C=C/c1ccc(OC(F)F)c(OC)c1 | -1 | -1 | 2 | 0 | 19 | .
O=C(COc1ccc(Cl)cc1)Nc1ccc(C(=O)O)cc1NC(=O)COc1ccc(Cl)cc1 | 0 | 4 | 10* | 0 | 10 | -21
CC(=O)Nc1cccc(NC(=O)Cc2cccs2)c1 | 6 | -6 | -4 | 0 | -8 | -7
O=C(CCC(=O)c1ccc(F)cc1)OC1CCOC1=O (stereo not drawn) | 56* | 2 | 1 | 0 | -5 | .
COc1ccc(C(=O)c2sc3nc(-c4ccccc4)ccc3c2N)cc1 | . | . | 18* | 0 | -5 | 24
COc1cc(-c2cc(NC=O)c3ncc(-c4ccc(C(C)=O)cc4)n3c2)cc(OC)c1OC | 33 | 35* | . | 0 | . | .
COC(=O)c1cc2c(c3c4cc(F)ccc4n(S(=O)(=O)c4cccc(C)c4)c13)C(=O)N(C)C2 | -3 | -13 | . | . | . | .
O=C(NNS(=O)(=O)c1ccc(Br)cc1)NC1CCCCC1 | 2 | 12 | 13* | 0 | 11 | 6
CCN(C[C@H]1N[C@@](C)(C(=O)OC)[C@H]2C(=O)N(C)C(=O)[C@@H]12)C(=O)Nc1ccc(C)cc1 | 1 | 2 | 1 | 0 | 52* | .
O=C(O)c1ccc(-c2ccc(/C=N/Nc3ccc([N+](=O)[O-])cc3)o2)cc1 | -3 | -4 | 10* | 0 | 7 | -8
C(=CCSc1ccccn1)CSc1ccccn1 | 0 | 1 | . | . | . | .
O=C(/C=C/c1ccccc1)Nc1cccc(C(=O)NCCCc2ccccc2)c1 | 1 | 13 | 27* | 0 | . | .
Cc1ccc(NC(=O)C(OC(=O)c2ccc(NC(N)=O)cc2)c2ccccc2)cc1Cl (stereo not drawn) | 1 | 0 | 26* | 0 | -2 | -42
O=[N+]([O-])c1ccc2nc(-c3ccc(Cl)cc3)n(OCc3ccccc3)c2c1 | 12 | 16 | 18* | 0 | 21 | .
CCN(CC)S(=O)(=O)c1ccc(C(=O)Nc2nnc(NC(=S)Nc3ccccc3)s2)cc1 | -6 | 2 | 28* | 0 | -14 | 2
C[C@@H]1OCN(C)[C@H]2C[C@H]3c4[nH]c5cccc(-c6cccc(F)c6)c5c4CCN3C(=O)[C@@H]12 | -3 | -3 | . | . | . | .
Cc1cccc(C)c1NC(=O)COC(=O)c1c2c(nc3ccccc13)/C(=C\c1ccc3c(c1)OCO3)CCC2 | 10 | 3 | 7 | 0 | -3 | -11
NS(=O)(=O)c1ccc(N/N=C/c2ccc(O)cc2O)c([N+](=O)[O-])c1 | -1 | -5 | 30* | 0 | -2 | -5
O=C(CCl)NC1CCCCN(Cc2ccc(OC(F)(F)F)cc2)C1=O (stereo not drawn) | 1 | 8 | . | . | . | .
Cc1ccc(-c2cc(C(=O)NN=Cc3cccc(OCc4ccccc4)c3)[nH]n2)cc1C | -6 | 0 | . | . | . | .
CSc1cccc(N2CC(C(=O)NCCC3=CCCCC3)CC2=O)c1 (stereo not drawn) | -1 | 1 | -2 | 0 | -3 | .
CCOC(=O)c1c(-c2ccco2)csc1NC(=O)COC(=O)c1cnc(C)cn1 | -5 | -4 | 0 | 0 | -48 | .
Cc1ccc(CNc2nc(-c3cccnc3)nc3ccccc23)cc1 | 56* | 57* | -11 | 0 | 10 | 21
CCCCNC(=O)c1onc(CSc2ccc(OC)cc2)c1C(=O)O | 1 | 6 | 12* | 0 | 8 | .
COC(=O)C[C@H]1CC[C@H]2[C@H](COc3ccc(NS(=O)(=O)c4ccccc4C)cc3C(=O)N2C)O1 | 5 | -1 | . | . | . | .
